Active and inactive are the calls of the source. The calls are words filed in the database; no cut-off is given here.
Tests used:
[1] = molecular target: T1, Vancomycin/teicoplanin A-type resistance protein VanA (Enterococcus faecium) (UniProt P25051); experiment: Inhibition of Enterococcus faecium VanA at 500 uM by pyruvate kinase/lactate dehydrogenase coupled assay
T1 sequence (whole entry): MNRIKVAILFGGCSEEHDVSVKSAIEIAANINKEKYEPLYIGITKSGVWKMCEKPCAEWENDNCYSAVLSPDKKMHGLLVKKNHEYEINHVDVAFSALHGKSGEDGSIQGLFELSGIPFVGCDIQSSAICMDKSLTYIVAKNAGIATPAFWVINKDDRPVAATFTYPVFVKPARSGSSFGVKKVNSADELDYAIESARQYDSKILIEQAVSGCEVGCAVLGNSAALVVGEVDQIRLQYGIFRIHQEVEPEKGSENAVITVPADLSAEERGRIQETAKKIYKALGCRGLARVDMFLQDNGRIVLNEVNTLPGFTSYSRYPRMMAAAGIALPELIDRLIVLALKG
In short: (§1)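 VanA measured by NADH depletion at 340 nm via PK/LDH coupling, 37 °C. Buffer 100 mM Hepes pH 7.5, 10 mM MgCl2, 10 mM KCl, 10% (v/v) DMSO ± compound; 2 mM PEP, 0.2 mM ATP, PK, LDH, NADH; substrates 8 mM D-Ala and 1.78 mM D-Lac; started by adding VanA.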

[2] = system: Escherichia coli; experiment: Inhibition of Escherichia coli […] at 500 uM by pyruvate kinase/lactate dehydrogenase coupled assay
[3] = molecular target: T2, Vancomycin/teicoplanin A-type resistance protein VanA (Enterococcus faecium, UniProt P25051); experiment: Inhibition of Enterococcus faecium VanA by pyruvate kinase/lactate dehydrogenase coupled assay; in short: as §1
T2 sequence (P25051 whole entry): T1 sequence (whole entry)

[4] = Inhibition of Escherichia coli […] by pyruvate kinase/lactate dehydrogenase coupled assay
[5] = molecular target: T1, Vancomycin/teicoplanin A-type resistance protein VanA (Enterococcus faecium); experiment: Inhibition of Enterococcus faecium VanA at 10 mM by pyruvate kinase/lactate dehydrogenase coupled assay; in short: as §1
[6] = system: Escherichia coli; experiment: Inhibition of Escherichia coli […] at 10 mM by pyruvate kinase/lactate dehydrogenase coupled assay

| inhibition [1] | inhibition [2] | IC50 [3] [µM] | IC50 [4] [µM] | Activity [5] | Activity [6] | SMILES |
| --- | --- | --- | --- | --- | --- | --- |
| 75% | 77% | 290 | 136 | – | – | O=P(O)(O)OC(CNS(=O)(=O)c1ccc(F)cc1)CN1CCOCC1 (stereo unspecified) |
| 83% | 83% | 224 | 110 | – | – | COc1ccc(S(=O)(=O)NCC(CN2CCOCC2)OP(=O)(O)O)cc1 (stereo unspecified) |

The remaining lines, values behind:

| SMILES | inhibition [1] | inhibition [2] | IC50 [3] [µM] | IC50 [4] [µM] | Activity [5] | Activity [6] |
| --- | --- | --- | --- | --- | --- | --- |
| COc1ccc(S(=O)(=O)NCC(CN2CCOCC2)OP(=O)(O)Oc2ccccc2)cc1 (stereo unspecified) | inactive | inactive | – | – | – | – |
| COc1ccc(S(=O)(=O)NCC(O)CN2CCOCC2)cc1 (stereo unspecified) | – | – | – | – | inactive | inactive |
| O=P(O)(Oc1ccccc1)OC(CNS(=O)(=O)c1ccc(F)cc1)CN1CCOCC1 (stereo unspecified) | 65% | inactive | – | – | – | – |
| O=S(=O)(NCC(O)CN1CCOCC1)c1ccc(F)cc1 (stereo unspecified) | – | – | – | – | inactive | inactive |
